This note sets out measurements from paper PMC12080315 (Chemistry (Weinheim an Der Bergstrasse, Germany), 2025).

“Also recorded” adds a separate entry of the source.

One test concerns the target recombinant GGTase I (Homo sapiens, UniProt P49354+P53609). Briefly: Fluorescent in vitro GGTase I inhibition assay. Format: biochemical. A digest of the protocol:
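Recombinant GGTase I (25–37 nM) was run with dansyl-labelled K-Ras C-terminal peptide (1 µM) and test compound at 0–500 µM. GGPP was diluted to a 110 µM working stock before use. Buffer was 50 mM Tris-HCl pH 7.5 with MgCl2, ZnCl2, dodecyl maltoside and DTT, at 37 °C. Fluorescence kinetics (ex 340/em 520 nm) were recorded over 5 min. n = 3, SEM.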

The target in a further test is recombinant FTase (Homo sapiens, UniProt P49354+P49356). Briefly: Fluorescent in vitro FTase inhibition assay. In kind it is biochemical. Particulars: for selectivity for FTase over GGTase I: ratio of K i values GGTase I / FTase. A digest of the protocol:
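Recombinant FTase (25–37 nM) was reacted with dansyl-labelled K-Ras4B C-terminal peptide (1 µM) and FPP (5 µM), with test compound at 0–500 µM. Enzyme, substrates and compound were spotted separately, then buffer was added to start the reaction. Fluorescence (ex 340/em 520 nm) was followed for 5 min. n = 3, SEM.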

The test system of another test is K‐Ras prenylation. Briefly: Gel-shift assay. In kind it is cell-based, human. Conditions: MiaPaca‐2 cells, 48 hours, 30 and 100 µM. A digest of the protocol: (§1)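 MiaPaCa2 cells were grown in DMEM with 10% heat-inactivated FBS and 1% penicillin-streptomycin. They were treated 48 h with vehicle or test compound at 30 and 100 µM; the positive control, a dual FTase/GGTase I inhibitor, was used at 10 and 30 µM. Cells were PBS-washed and lysed with protease and phosphatase inhibitors. Lysates ran on 4–20% SDS-PAGE gel-shift blots, probed with anti-K-Ras or anti-Rap1A+B, plus anti-vinculin.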

A further test concerns MiaPaCa2 cells. Briefly: Antiproliferative activity, trypan blue cell viability assay. Format: cell-based, human. Particulars: for IC50: Homo sapiens, MIA PaCa-2, 72 h, read-out: IC50, antiproliferation activity. A digest of the protocol: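 MiaPaCa2 cells (K-Ras G12C) seeded at 1×10³ cells/well and left overnight at 37 °C, 5% CO2. Next day they were given various concentrations of test compound and incubated 72 h at 37 °C, 5% CO2. A trypan blue assay followed, […]. Sotorasib served as positive control. n = 3, mean ± SEM.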

The next test deals with Rap1 geranylgeranylation. Briefly: Gel-shift assay. In kind it is cell-based, human. Conditions: MiaPaca‐2 cells, 48 hours, 30 and 100 µM. A digest of the protocol: as §1

Sequence of recombinant GGTase I (P53609 whole entry, one chain of several): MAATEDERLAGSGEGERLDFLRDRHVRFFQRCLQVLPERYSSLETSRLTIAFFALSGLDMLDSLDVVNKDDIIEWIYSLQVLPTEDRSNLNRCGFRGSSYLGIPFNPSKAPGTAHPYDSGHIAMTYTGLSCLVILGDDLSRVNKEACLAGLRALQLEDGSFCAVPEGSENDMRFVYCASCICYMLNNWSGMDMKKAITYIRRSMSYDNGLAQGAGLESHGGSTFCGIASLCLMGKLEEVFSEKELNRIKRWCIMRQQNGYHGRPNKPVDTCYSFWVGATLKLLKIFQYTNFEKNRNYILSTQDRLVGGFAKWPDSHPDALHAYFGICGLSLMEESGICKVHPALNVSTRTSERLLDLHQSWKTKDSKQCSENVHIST
Sequence of recombinant FTase (P49356 whole entry, one chain of several): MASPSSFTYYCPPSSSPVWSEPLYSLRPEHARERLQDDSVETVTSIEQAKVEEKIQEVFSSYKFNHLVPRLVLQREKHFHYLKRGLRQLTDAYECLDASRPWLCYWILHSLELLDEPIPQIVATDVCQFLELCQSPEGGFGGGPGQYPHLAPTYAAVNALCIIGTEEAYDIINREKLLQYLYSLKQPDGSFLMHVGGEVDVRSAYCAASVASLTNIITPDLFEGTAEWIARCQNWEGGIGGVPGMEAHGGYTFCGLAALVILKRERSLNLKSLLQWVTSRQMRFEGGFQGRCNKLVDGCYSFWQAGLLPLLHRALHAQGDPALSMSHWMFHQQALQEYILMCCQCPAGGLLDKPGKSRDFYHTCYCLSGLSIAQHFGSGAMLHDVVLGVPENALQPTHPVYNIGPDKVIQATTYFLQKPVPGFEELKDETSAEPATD

As to `CSCC[C@H](NC(=O)NC1(c2ccccc2)CCN(Cc2cnc[nH]2)CC1)C(=O)O` [Compound 1, ((1‐((1H‐Imidazol‐5‐yl)methyl)‐4‐phenylpiperidin‐4‐yl)carbamoyl)‐L‐methionine], the IC50 at recombinant GGTase I is greater than 500000 nM. Moreover, the Ki (in general, a measure of affinity in units of concentration, obtained from inhibition or displacement) on recombinant FTase was found to be 790 ± 45 nM.

Take `COC(=O)[C@H](CCSC)NC(=O)NC1(c2ccccc2)CCN(Cc2cncn2Cc2ccc(N=[N+]=[N-])cc2)CC1` [Compound 2, Methyl ((1‐((1‐(4‐azidobenzyl)‐1H‐imidazol‐5‐yl)methyl)‐4‐phenylpiperidin‐4‐yl)carbamoyl)‐L‐methioninate]: the “inhibition of prenylation (processing) of K‐Ras in cells” value in the test on K‐Ras prenylation was “able to inhibit; also recorded: inhibit the processing”. Also, the IC50 with MiaPaCa2 cells fell in the range of 100 to 1000 nM. Further, in the test with MiaPaCa2 cells (MiaPaCa2 cells, 72 hours), the “IC50 relative to that of sotorasib” value is given as “approximately 10 fold”. Moreover, in the test with Rap1 geranylgeranylation, the “inhibition of geranylgeranylation (processing) of Rap1 in cells” value (“inhibition of geranylgeranylation” below) was “inhibited; also recorded: inhibit the processing”.

Consider `CSCC[C@H](NC(=O)NC1(c2ccccc2)CCN(Cc2cncn2Cc2ccc(N=[N+]=[N-])cc2)CC1)C(=O)O` [Compound 3, ((1‐((1‐(4‐Azidobenzyl)‐1H‐imidazol‐5‐yl)methyl)‐4‐phenylpiperidin‐4‐yl)carbamoyl)‐L‐methionine], for which, on recombinant GGTase I, the IC50 was 6480 nM and the inhibition constant (Ki) is 210 nM. Also, on recombinant FTase, the IC50 is 350 nM, the inhibition constant Ki turned out to be 2.1 ± 0.5 nM and the “selectivity for FTase over GGTase I” value was 100 fold. The “increase in potency for FTase compared to 1” value at recombinant FTase (ratio of K i values) worked out at 376 fold.

For the compound `COC(=O)[C@H](CCSC)NC(=O)NC1(c2ccccc2)CCN(Cc2cncn2Cc2ccc(-n3cc(COCCCCCCNC(=O)c4ccc(N)cc4)nn3)cc2)CC1` [Compound 4c, Methyl ((1‐((1‐(4‐(4‐(((6‐(4‐aminobenzamido)hexyl)oxy)methyl)‐1H‐1,2,3‐triazol‐1‐yl)benzyl)‐1H‐imidazol‐5‐yl)methyl)‐4‐phenylpiperidin‐4‐yl)carbamoyl)‐L‐methioninate], in the test with K‐Ras prenylation, the “inhibition of prenylation (processing) of K‐Ras in cells” value is reported as “able to inhibit; also recorded: inhibit the processing; also recorded: disrupt the processing”. In the test on Rap1 geranylgeranylation, the “inhibition of geranylgeranylation” value was “inhibited; also recorded: more potent than 2; also recorded: inhibit the processing; also recorded: disrupt the processing”.

Take `COC(=O)[C@H](CCSC)NC(=O)NC1(c2ccccc2)CCN(Cc2cncn2Cc2ccc(-n3cc(COCCCCCCNC(=O)c4ccc(NC(=N)N)cc4)nn3)cc2)CC1` [Compound 4d, Methyl ((1‐((1‐(4‐(4‐(((6‐(4‐guanidinobenzamido)hexyl)oxy)methyl)‐1H‐1,2,3‐triazol‐1‐yl)benzyl)‐1H‐imidazol‐5‐yl)methyl)‐4‐phenylpiperidin‐4‐yl)carbamoyl)‐L‐methioninate]: the “inhibition of geranylgeranylation” value in the test on Rap1 geranylgeranylation was “did not inhibit”.

With `COC(=O)[C@H](CCSC)NC(=O)NC1(c2ccccc2)CCN(Cc2cncn2Cc2ccc(-n3cc(COCCCCCCNC(=O)c4ccc(C(=N)N)cc4)nn3)cc2)CC1` [Compound 4e, Methyl ((1‐((1‐(4‐(4‐(((6‐(4‐carbamimidoylbenzamido)hexyl)oxy)methyl)‐1H‐1,2,3‐triazol‐1‐yl)benzyl)‐1H‐imidazol‐5‐yl)methyl)‐4‐phenylpiperidin‐4‐yl)carbamoyl)‐L‐methioninate], the “inhibition of geranylgeranylation” value in the test on Rap1 geranylgeranylation was “did not inhibit”.

In the case of `CSCC[C@H](NC(=O)NC1(c2ccccc2)CCN(Cc2cncn2Cc2ccc(-n3cc(COCCCCCCNC(=N)N)nn3)cc2)CC1)C(=O)O` [Compound 5a, ((1‐((1‐(4‐(4‐(((6‐Guanidinohexyl)oxy)methyl)‐1H‐1,2,3‐triazol‐1‐yl)benzyl)‐1H‐imidazol‐5‐yl)methyl)‐4‐phenylpiperidin‐4‐yl)carbamoyl)‐L‐methionine], on recombinant GGTase I, the IC50 is 7840 nM and the inhibitory constant (Ki) is 250 ± 50 nM. Besides, at recombinant FTase, the IC50 is 290 nM, the inhibitory constant (Ki) turned out to be 1.7 ± 0.5 nM and the “selectivity for FTase over GGTase I” value turned out to be 147 fold.

Turning to `CSCC[C@H](NC(=O)NC1(c2ccccc2)CCN(Cc2cncn2Cc2ccc(-n3cc(COCCCCCCN)nn3)cc2)CC1)C(=O)O` [Compound 5b, ((1‐((1‐(4‐(4‐(((6‐Aminohexyl)oxy)methyl)‐1H‐1,2,3‐triazol‐1‐yl)benzyl)‐1H‐imidazol‐5‐yl)methyl)‐4‐phenylpiperidin‐4‐yl)carbamoyl)‐L‐methionine], at recombinant GGTase I, the IC50 was 2400 nM and the Ki was 77 ± 51 nM. In addition, on recombinant FTase, the IC50 is 630 nM, the Ki came out at 3.8 ± 1.1 nM and the “selectivity for FTase over GGTase I” value was 20 fold.

Consider `CSCC[C@H](NC(=O)NC1(c2ccccc2)CCN(Cc2cncn2Cc2ccc(-n3cc(COCCCCCCNC(=O)c4ccc(N)cc4)nn3)cc2)CC1)C(=O)O` [Compound 5c, ((1‐((1‐(4‐(4‐(((6‐(4‐Aminobenzamido)hexyl)oxy)methyl)‐1H‐1,2,3‐triazol‐1‐yl)benzyl)‐1H‐imidazol‐5‐yl)methyl)‐4‐phenylpiperidin‐4‐yl)carbamoyl)‐L‐methionine], for which, on recombinant GGTase I, the IC50 is 90 nM and the Ki turned out to be 2.9 ± 0.7 nM. On recombinant FTase, the IC50 was 752 nM and the inhibitory constant (Ki) turned out to be 4.6 ± 0.08 nM.

For `CSCC[C@H](NC(=O)NC1(c2ccccc2)CCN(Cc2cncn2Cc2ccc(-n3cc(COCCCCCCNC(=O)c4ccc(NC(=N)N)cc4)nn3)cc2)CC1)C(=O)O` [Compound 5d, ((1‐((1‐(4‐(4‐(((6‐(4‐Guanidinobenzamido)hexyl)oxy)methyl)‐1H‐1,2,3‐triazol‐1‐yl)benzyl)‐1H‐imidazol‐5‐yl)methyl)‐4‐phenylpiperidin‐4‐yl)carbamoyl)‐L‐methionine], on recombinant GGTase I, the IC50 was 96 nM and the inhibition constant Ki was determined as 3.1 ± 0.5 nM. Moreover, at recombinant FTase, the IC50 was 300 nM and the Ki is 1.8 ± 0.4 nM.

Take `CSCC[C@H](NC(=O)NC1(c2ccccc2)CCN(Cc2cncn2Cc2ccc(-n3cc(COCCCCCCNC(=O)c4ccc(C(=N)N)cc4)nn3)cc2)CC1)C(=O)O` [Compound 5e, ((1‐((1‐(4‐(4‐(((6‐(4‐Carbamimidoylbenzamido)hexyl)oxy)methyl)‐1H‐1,2,3‐triazol‐1‐yl)benzyl)‐1H‐imidazol‐5‐yl)methyl)‐4‐phenylpiperidin‐4‐yl)carbamoyl)‐L‐methionine]: the figures for the IC50 at recombinant GGTase I and on recombinant FTase were 530 nM and 330 nM, respectively. The inhibitory constant (Ki) was found to be 17 ± 5 nM at recombinant GGTase I and 2 ± 0.2 nM on recombinant FTase.

For the compound `C#CCOCCCCCCNC(=N)N` [Compound 12, 1‐(6‐(Prop‐2‐yn‐1‐yloxy)hexyl)guanidine], on recombinant FTase, the IC50 is greater than 500000 nM.

With `C#CCOCCCCCCNC(=O)c1ccc(C(=N)N)cc1` [Compound 13, 4‐Carbamimidoyl‐N‐(6‐(prop‐2‐yn‐1‐yloxy)hexyl)benzamide], the IC50 at recombinant GGTase I and on recombinant FTase was greater than 500000 nM in each case. Moreover, in the test with MiaPaCa2 cells (MiaPaCa2 cells, 72 hours, trypan blue assay), the “antiproliferative activity (result in words)” value was “inactive”.

Turning to `C=CC(=O)N1CCN(c2nc(=O)n(-c3c(C)ccnc3C(C)C)c3nc(-c4c(O)cccc4F)c(F)cc23)[C@@H](C)C1` [sotorasib, reference compound], the IC50 in the test on MiaPaCa2 cells lay in the range of 10 to 100 nM.
